Casp6 inh: inhibitors of human caspase-6 | P55212 | AID 686996 | inhibition, % at 12.5 µM | purified caspase-6, Z-VEID-R110 cleavage fluorescence | actives 0.53% (n = 350,000);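 active = mean inhibition across replicates at least about 35%, with every replicate also reaching that limit, limit read from the data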
Target sequence (P55212 24-179 limits assumed): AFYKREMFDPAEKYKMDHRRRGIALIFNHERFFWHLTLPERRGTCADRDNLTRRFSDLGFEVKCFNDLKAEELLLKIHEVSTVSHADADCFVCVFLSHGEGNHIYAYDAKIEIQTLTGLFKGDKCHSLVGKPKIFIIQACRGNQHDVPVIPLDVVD
Target sequence (P55212 194-293 limits assumed): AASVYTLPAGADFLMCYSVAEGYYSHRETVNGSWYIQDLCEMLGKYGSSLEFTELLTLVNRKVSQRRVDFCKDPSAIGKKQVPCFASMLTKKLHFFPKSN
UHRF1 MBD2 ctr: UHRF1 methyl-DNA binding inhibition. actives 0.75% (n = 370,000). Q96T88. inhibition, % at 4.4 µM. UHRF1 binding to methylated oligo, TR-FRET; in the data active = inhibition above about 21%;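 also: UHRF1 SRA domain binding a hemimethylated CpG hairpin DNA probe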
NSD2 HMT inh: inhibitors of human histone methyltransferase NSD2; inhibition, % at 12.5 µM; AID 743445; NSD2 peptide methylation, AlphaScreen, 120 min; O96028; actives 0.54% (n = 310,000); in the data active = inhibition above about 50%
TDP2 inh: TDP2 (human) inhibition, absorbance primary screen | O95551 | recombinant TDP2, T5PNP hydrolysis, p-nitrophenol absorbance 415 nm | inhibition, % at 12.8 µM | actives 0.34% (n = 370,000) | AID 720702;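 active = inhibition above the mean of all tested compounds plus 3 SD, set per campaign, cut at about 25% in these data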
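Assay system: Recombinant human TDP2 | Quantity: 120 nM TDP2 per well | Incubation: 2 h at 37 °C | Signal: Epi absorbance | Evaluation: Percent inhibition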
MBD2 inh: blocks human MBD2 binding to methylated DNA | Q9UBB5 | TR-FRET, MBD2 binding to methylated oligonucleotide | inhibition, % at 4.4 µM | actives 0.31% (n = 370,000) | AID 686964; in the data active = inhibition above about 13%
Target sequence (Q9UBB5 whole entry, looked up): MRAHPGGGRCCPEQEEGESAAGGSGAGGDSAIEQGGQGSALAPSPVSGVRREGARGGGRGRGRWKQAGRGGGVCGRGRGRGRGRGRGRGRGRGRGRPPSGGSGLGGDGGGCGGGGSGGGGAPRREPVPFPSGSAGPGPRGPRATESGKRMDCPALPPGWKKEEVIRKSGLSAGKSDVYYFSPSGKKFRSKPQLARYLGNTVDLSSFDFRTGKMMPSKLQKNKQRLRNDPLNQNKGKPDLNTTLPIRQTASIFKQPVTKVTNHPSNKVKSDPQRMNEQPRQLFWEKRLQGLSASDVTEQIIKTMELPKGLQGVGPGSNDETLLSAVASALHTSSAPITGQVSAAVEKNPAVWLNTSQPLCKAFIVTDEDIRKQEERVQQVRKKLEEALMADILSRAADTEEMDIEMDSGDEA
LEDGF integ inh: blocks HIV-1 LEDGF/p75-dependent DNA integration. actives 0.64% (n = 370,000). TR-FRET IN-LEDGF/p75 DNA integration, Eu/Cy5. inhibition, % at 3.7 µM;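 active = inhibition above the screen-wide mean plus 3 SD, cut at about 13% in these data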;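 also: signal is the Cy5 over europium emission ratio at 671 and 618 nm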
IN multimer act: activates HIV-1 integrase multimerization in LEDGF counter-screen. shares compounds with LEDGF integ inh. TR-FRET HIV-1 integrase multimerization, biochemical. activation, % at 7.7 µM. actives 17% (n = 2,000). AID 1053131; in the data active = activation above about 8.9%
TRFRET interf: optically interferes with TR-FRET readout in LEDGF counter-screen; shares compounds with LEDGF integ inh; TR-FRET optical interference counterscreen, HIV-1 IN multimerization; inhibition, % at 7.7 µM; 2,000 tested, under 10 active; AID 1053135;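 active = inhibition above the mean over all tested compounds plus 3 SD, which no compound reached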
LEDGF integ conf: confirmation of HIV-1 LEDGF/p75-dependent integration inhibitors; inhibition, % at 3.7 µM; actives 36% (n = 2,000); TR-FRET LEDGF/p75-dependent HIV-1 integration, biochemical; shares compounds with LEDGF integ inh; in the data active = inhibition above about 14%
Of the large screens only hits and unclear results are named; the others gave an inactive call (follow-up assays come after a bar, where shown). Shown are actives, neighbours in structure and some others; about 1.8% of the full set was active somewhere.

NC(c1csc(Nc2ccccn2)n1)C1CCCCC1 (stereo not drawn)	LEDGF integ inh 14 | IN multimer act inactive | TRFRET interf inactive | LEDGF integ conf inactive
NCCCCCNC(=O)/C=N\O	LEDGF integ inh 34 (no result: Casp6 inh) | IN multimer act inactive | TRFRET interf inactive | LEDGF integ conf inactive
O=C(/C=C/c1ccco1)NC(=S)Nc1ccc(N2CCCC2)cc1	LEDGF integ inh 18 (no result: Casp6 inh) | IN multimer act inactive | TRFRET interf inactive | LEDGF integ conf inactive
C[C@@H]1CCCCO[C@@H](CN(C)C(=O)Nc2ccc(C(F)(F)F)cc2)[C@H](C)CN([C@@H](C)CO)C(=O)c2cc(NS(=O)(=O)c3cn(C)cn3)ccc2O1	none (no result: UHRF1 MBD2 ctr, NSD2 HMT inh, TDP2 inh, MBD2 inh, LEDGF integ inh)
C[C@H]1CCCCO[C@H](CN(C)C(=O)C2CCCCC2)[C@@H](C)CN([C@@H](C)CO)C(=O)c2cc(NS(C)(=O)=O)ccc2O1	none (no result: UHRF1 MBD2 ctr, NSD2 HMT inh, TDP2 inh, MBD2 inh, LEDGF integ inh)
Cc1nn(C)c(-c2n[nH]c(=S)n2Cc2ccco2)c1Cl	LEDGF integ inh 20 | IN multimer act inactive | TRFRET interf inactive | LEDGF integ conf inactive
Nc1ncnc2c1ncn2[C@@H]1O[C@H](COP(=O)(O)O)[C@@H](O)[C@H]1O	none (no result: Casp6 inh, NSD2 HMT inh)
O=C(O)[C@H]1[C@H](CO)[C@H]2Cn3c(ccc(-c4ccccc4F)c3=O)[C@H]2N1C(=O)c1cnccn1	none (no result: UHRF1 MBD2 ctr, NSD2 HMT inh, TDP2 inh, MBD2 inh, LEDGF integ inh)
CCCC#Cc1ccc2c(c1)O[C@H](CN(C)Cc1cccnc1)[C@@H](C)CN([C@H](C)CO)S2(=O)=O	none (no result: UHRF1 MBD2 ctr, NSD2 HMT inh, TDP2 inh, MBD2 inh, LEDGF integ inh)
C[C@@H]1CN([C@@H](C)CO)C(=O)Cc2cc(NS(=O)(=O)c3cccs3)ccc2O[C@H]1CN(C)C(=O)Nc1ccc(F)cc1	none (no result: UHRF1 MBD2 ctr, NSD2 HMT inh, TDP2 inh, MBD2 inh, LEDGF integ inh)
O=S(=O)(O)c1cc(O)c(N=Nc2ccc(O)cc2O)c2ccccc12	Casp6 inh 52.0, NSD2 HMT inh 92.4, LEDGF integ inh 32.5 | IN multimer act 95.1 | TRFRET interf inactive | LEDGF integ conf 40.4
Cc1ccc(-c2cnc3c(c2)C(=O)N([C@@H](C)CO)C[C@@H](C)[C@H](CN(C)Cc2ccccc2C(=O)O)O3)cc1	none (no result: UHRF1 MBD2 ctr, NSD2 HMT inh, TDP2 inh, MBD2 inh, LEDGF integ inh)
Cc1noc(C)c1NC(=O)N(C)C[C@H]1Oc2ccc(NC(=O)Nc3ccc4c(c3)OCO4)cc2C(=O)N([C@@H](C)CO)C[C@H]1C	none (no result: UHRF1 MBD2 ctr, NSD2 HMT inh, TDP2 inh, MBD2 inh, LEDGF integ inh)
CC(C)(C)OC(=O)N1Cc2ccccc2C[C@H]1C(=O)NC1CCCC1	LEDGF integ inh 52.7 | IN multimer act inactive | TRFRET interf inactive | LEDGF integ conf inactive
CCCc1ccc(S(=O)(=O)N2CCN(Cc3ccco3)CC2)cc1	none
COc1ccc(NC(=O)CCCN2C(=O)/C(=C\c3ccco3)SC2=S)cc1	none (no result: Casp6 inh)
O=[N+]([O-])c1ccc(N/N=C/c2ccc(O)c(O)c2O)c(S(=O)(=O)N2CCOCC2)c1	LEDGF integ inh 50 | IN multimer act inactive | TRFRET interf inactive | LEDGF integ conf 36
Cc1cc2c(NC(=O)Nc3ccc(C(F)(F)F)cc3)cccc2nn1	Casp6 inh 54, LEDGF integ inh 30 | IN multimer act inactive | TRFRET interf inactive | LEDGF integ conf inactive
Cc1cc(O)c(Oc2cc(C)cc(O)c2O)c(O)c1	LEDGF integ inh 35 (no result: NSD2 HMT inh) | IN multimer act inactive | TRFRET interf inactive | LEDGF integ conf 33
COc1ccc(/C=C2\C(=O)NC(=O)c3ccccc32)cc1OC	Casp6 inh 93, TDP2 inh 63, LEDGF integ inh 30 (no result: NSD2 HMT inh) | IN multimer act 16 | TRFRET interf inactive | LEDGF integ conf 65
C=CCNC(=S)N/N=C(\C)c1ccc(OC)cc1	UHRF1 MBD2 ctr 27, LEDGF integ inh 16 | IN multimer act inactive | TRFRET interf inactive | LEDGF integ conf inactive
CO[C@@H]1CN(C)C(=O)c2cc(NC(=O)C3CCC3)ccc2OC[C@@H](C)N(C(=O)CN(C)C)C[C@@H]1C	none (no result: UHRF1 MBD2 ctr, NSD2 HMT inh, TDP2 inh, MBD2 inh, LEDGF integ inh)
O=C(C[C@@H]1C[C@@H]2c3cc(NC(=O)NC4CCCCC4)ccc3O[C@@H]2[C@@H](CO)O1)NC1CCCC1	none (no result: UHRF1 MBD2 ctr, NSD2 HMT inh, TDP2 inh, MBD2 inh, LEDGF integ inh)
COc1ccc(S(=O)(=O)N(C)C[C@H]2Oc3c(NC(=O)NC4CCCCC4)cccc3C(=O)N([C@H](C)CO)C[C@H]2C)cc1	none (no result: UHRF1 MBD2 ctr, NSD2 HMT inh, TDP2 inh, MBD2 inh, LEDGF integ inh)
O=C(O)c1cc(O)c2c(c1)C(=O)c1cc(O)cc(O)c1C2=O	UHRF1 MBD2 ctr 26, LEDGF integ inh 20 (no result: NSD2 HMT inh) | IN multimer act 44 | TRFRET interf inactive | LEDGF integ conf 25
COc1ccc(Cl)cc1N(CC(=O)Nc1cccc(SC)c1)S(C)(=O)=O	LEDGF integ inh 40 | IN multimer act inactive | TRFRET interf inactive | LEDGF integ conf inactive
O=C1C(=Cc2ccco2)C(=O)c2ccccc21	LEDGF integ inh 14 (no result: Casp6 inh) | IN multimer act inactive | TRFRET interf inactive | LEDGF integ conf inactive
Cc1cc(C(C)(C)C)c(O)c(C(C)(C)C)c1	none (no result: NSD2 HMT inh)
CN(CC(=O)Nc1cc([N+](=O)[O-])ccc1Cl)Cc1ccc(Br)cc1	LEDGF integ inh 14 (no result: Casp6 inh) | IN multimer act inactive | TRFRET interf inactive | LEDGF integ conf inactive
Cn1c(=O)c2c(nc(NN=C3CCCC3)n2C)n(C)c1=O	LEDGF integ inh 19 | IN multimer act inactive | TRFRET interf inactive | LEDGF integ conf inactive
Nc1cc2cccnc2cc1Cl	Casp6 inh 62, LEDGF integ inh 18 | IN multimer act inactive | TRFRET interf inactive | LEDGF integ conf 27
Cc1ccc(Cc2c(-c3cccc(Br)c3)nc3ccc(C)cn23)cc1	none (no result: NSD2 HMT inh)
COC(=O)C(CC#Cc1ccc2c(c1)[C@]1(C(=O)N2)[C@H](c2ccccc2OCCO)N2[C@H](c3ccccc3)[C@H](c3ccccc3)OC(=O)[C@H]2[C@@H]1C(=O)NC[C@H](O)c1ccccc1)C(=O)OC	none (no result: UHRF1 MBD2 ctr, NSD2 HMT inh, TDP2 inh, MBD2 inh, LEDGF integ inh)
O=C(C[C@H]1CC[C@H]2[C@@H](COC[C@H](O)CN2Cc2cc(F)cc(F)c2)O1)NC1CCC1	none (no result: UHRF1 MBD2 ctr, NSD2 HMT inh, TDP2 inh, MBD2 inh, LEDGF integ inh)
CCCOc1ccc(N2CC(C(=O)Nc3ncccc3C)CC2=O)cc1 (stereo not drawn)	none (no result: Casp6 inh)
Cc1ccc(C)c(Nc2ccc(C(=O)NCCc3ccccc3)cn2)c1	LEDGF integ inh 37 | IN multimer act inactive | TRFRET interf inactive | LEDGF integ conf inactive
CCOC(=O)CCCCC(=O)c1[nH]c(=O)[nH]c1CN1CCOCC1	LEDGF integ inh 17 | IN multimer act inactive | TRFRET interf inactive | LEDGF integ conf inactive
O=C(NCCOc1ccccc1)C(=O)c1c[nH]c2ccccc12	LEDGF integ inh 30.4 | IN multimer act inactive | TRFRET interf inactive | LEDGF integ conf inactive
Cc1ccc(Nc2ccc(N)cc2S(=O)(=O)O)cc1	Casp6 inh 62, LEDGF integ inh 19 | IN multimer act 10 | TRFRET interf inactive | LEDGF integ conf inactive

Source: PubChem BioAssay
